The values that follow come from ChEMBL document CHEMBL1152541, “Staurosporine tethered peptide ligands that target cAMP-dependent protein kinase (PKA): optimization and selectivity profiling” (Bioorg Med Chem, 2009).

Test [1] concerns Mast/stem cell growth factor receptor Kit (Homo sapiens), P10721 [V559D,T670I]. Briefly: Binding affinity to human KIT V559D,T670I mutant at 500 nM by cell-based competition binding assay relative to control in presence of DTT. An outline of the steps:
(§1)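 Competition binding screen (Ambit) across a panel of 90 kinases, scoring test ligand displacement of each kinase's binding relative to control. The screen ran under reducing conditions with 7.5 mM DTT.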

In test [2] the target is MAP kinase-activated protein kinase 2 (Homo sapiens) (UniProt P49137). Nature of the test: Binding affinity to human MAPKAPK2 at 200 nM by cell-based competition binding assay relative to control in presence of DTT. A digest of the protocol: as §1
Sequence of MAP kinase-activated protein kinase 2 (Homo sapiens) (P49137 whole entry, looked up): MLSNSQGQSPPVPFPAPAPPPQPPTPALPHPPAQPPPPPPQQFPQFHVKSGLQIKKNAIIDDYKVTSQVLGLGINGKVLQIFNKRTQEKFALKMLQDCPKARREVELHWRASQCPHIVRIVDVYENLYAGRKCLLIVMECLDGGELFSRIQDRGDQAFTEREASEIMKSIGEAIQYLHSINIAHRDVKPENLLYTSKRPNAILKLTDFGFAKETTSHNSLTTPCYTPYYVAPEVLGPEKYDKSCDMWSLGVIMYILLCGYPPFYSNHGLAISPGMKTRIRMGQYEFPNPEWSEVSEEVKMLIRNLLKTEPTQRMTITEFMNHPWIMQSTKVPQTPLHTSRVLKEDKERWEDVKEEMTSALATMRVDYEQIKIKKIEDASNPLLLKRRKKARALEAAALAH
For test [3], the target named is T1, 3-phosphoinositide-dependent protein kinase 1 (Homo sapiens) (UniProt O15530).
T1 sequence (whole entry): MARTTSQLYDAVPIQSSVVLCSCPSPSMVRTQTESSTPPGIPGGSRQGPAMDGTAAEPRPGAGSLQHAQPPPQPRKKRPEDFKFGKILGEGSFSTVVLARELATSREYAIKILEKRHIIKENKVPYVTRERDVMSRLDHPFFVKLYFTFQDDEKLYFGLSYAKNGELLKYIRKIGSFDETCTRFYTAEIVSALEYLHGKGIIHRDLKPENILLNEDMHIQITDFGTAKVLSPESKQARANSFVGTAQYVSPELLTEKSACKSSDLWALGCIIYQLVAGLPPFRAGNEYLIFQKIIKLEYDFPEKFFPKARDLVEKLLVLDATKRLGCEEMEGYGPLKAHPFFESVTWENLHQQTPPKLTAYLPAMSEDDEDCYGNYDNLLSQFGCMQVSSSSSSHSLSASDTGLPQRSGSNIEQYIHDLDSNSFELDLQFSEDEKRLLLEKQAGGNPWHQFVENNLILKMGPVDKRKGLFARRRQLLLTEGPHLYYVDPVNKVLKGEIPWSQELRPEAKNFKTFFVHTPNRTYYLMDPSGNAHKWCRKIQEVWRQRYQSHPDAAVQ
Briefly: Binding affinity to human PDPK1 at 200 nM by cell-based competition binding assay relative to control in presence of DTT.

Test [4] concerns the target Casein kinase I isoform gamma-2 (Homo sapiens) (UniProt P78368). Briefly: Binding affinity to human CSNK1G2 at 200 nM by cell-based competition binding assay relative to control in presence of DTT. An outline of the steps: (§2)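 Commercial (Ambit) competitive kinase-binding panel of 90 kinases measured the binding profile. Run under reducing conditions of 7.5 mM DTT. Binding is expressed relative to control.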

Test [5] addresses T2, Serine/threonine-protein kinase Chk1 (Homo sapiens) (UniProt O14757).
T2 sequence (whole entry): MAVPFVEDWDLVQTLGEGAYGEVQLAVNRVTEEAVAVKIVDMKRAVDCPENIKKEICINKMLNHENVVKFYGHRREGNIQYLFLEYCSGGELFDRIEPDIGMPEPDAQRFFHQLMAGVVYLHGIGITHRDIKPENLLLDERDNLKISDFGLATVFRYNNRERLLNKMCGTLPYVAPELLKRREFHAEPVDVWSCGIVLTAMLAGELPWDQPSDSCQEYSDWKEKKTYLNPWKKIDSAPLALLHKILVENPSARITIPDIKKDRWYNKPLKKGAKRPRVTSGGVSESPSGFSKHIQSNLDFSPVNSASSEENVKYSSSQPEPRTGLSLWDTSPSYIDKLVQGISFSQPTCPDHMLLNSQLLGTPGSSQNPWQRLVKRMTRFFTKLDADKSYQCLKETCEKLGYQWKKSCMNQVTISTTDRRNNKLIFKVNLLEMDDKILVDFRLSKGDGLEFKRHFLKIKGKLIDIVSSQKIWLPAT
Nature of the test: Binding affinity to human CHEK1 at 50 nM by cell-based competition binding assay relative to control in presence of DTT. A digest of the protocol:
as §2

Test [6] addresses T3, Protein kinase C epsilon type (Homo sapiens) (UniProt Q02156).
T3 sequence (whole entry): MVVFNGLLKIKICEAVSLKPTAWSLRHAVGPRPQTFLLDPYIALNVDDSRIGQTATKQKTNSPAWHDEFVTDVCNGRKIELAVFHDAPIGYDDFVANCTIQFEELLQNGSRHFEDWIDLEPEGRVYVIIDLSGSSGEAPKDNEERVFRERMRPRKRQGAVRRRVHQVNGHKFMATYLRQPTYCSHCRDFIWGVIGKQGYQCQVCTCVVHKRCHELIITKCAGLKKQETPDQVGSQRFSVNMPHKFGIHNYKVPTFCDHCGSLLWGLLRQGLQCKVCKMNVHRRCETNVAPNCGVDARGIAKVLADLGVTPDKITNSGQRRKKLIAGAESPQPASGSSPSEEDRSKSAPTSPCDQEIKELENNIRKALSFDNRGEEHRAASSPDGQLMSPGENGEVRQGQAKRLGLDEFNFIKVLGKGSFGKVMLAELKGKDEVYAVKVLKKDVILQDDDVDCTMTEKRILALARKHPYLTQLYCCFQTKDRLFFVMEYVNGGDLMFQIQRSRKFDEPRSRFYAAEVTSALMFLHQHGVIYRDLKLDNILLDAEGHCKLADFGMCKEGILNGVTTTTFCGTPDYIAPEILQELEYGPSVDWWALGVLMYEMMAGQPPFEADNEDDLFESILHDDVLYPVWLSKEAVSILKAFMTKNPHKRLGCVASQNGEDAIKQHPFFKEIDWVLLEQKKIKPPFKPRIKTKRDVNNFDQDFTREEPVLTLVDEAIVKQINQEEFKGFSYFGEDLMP
Nature of the test: Binding affinity to human PRKCepsilon at 50 nM by cell-based competition binding assay relative to control in presence of DTT.

Structures are written as SMILES. *1 amine or outer side, *2 acyl side, *3 side chain or, on linkers, in order; H or OH if unused. Where a SMILES comes first, the peptide text is derived from it. Bridges are numbered along the chain shown (N, C = ends). [ ]: non-standard residue; d: D form. The star is where a group is joined. Staurosporine = CO[C@@H]1[C@H](N(C)*)C[C@H]2O[C@]1(C)n1c3ccccc3c3c4c(c5c6ccccc6n2c5c31)C(=O)NC4; Suc = O=C(CCC(=O)[*:2])[*:1]; Dap = NC[C@H](N)C(=O)O; βAla = NCCC(=O)O

Sequence of Mast/stem cell growth factor receptor Kit (Homo sapiens), P10721 [V559D,T670I] (P10721 whole entry V559D/T670I): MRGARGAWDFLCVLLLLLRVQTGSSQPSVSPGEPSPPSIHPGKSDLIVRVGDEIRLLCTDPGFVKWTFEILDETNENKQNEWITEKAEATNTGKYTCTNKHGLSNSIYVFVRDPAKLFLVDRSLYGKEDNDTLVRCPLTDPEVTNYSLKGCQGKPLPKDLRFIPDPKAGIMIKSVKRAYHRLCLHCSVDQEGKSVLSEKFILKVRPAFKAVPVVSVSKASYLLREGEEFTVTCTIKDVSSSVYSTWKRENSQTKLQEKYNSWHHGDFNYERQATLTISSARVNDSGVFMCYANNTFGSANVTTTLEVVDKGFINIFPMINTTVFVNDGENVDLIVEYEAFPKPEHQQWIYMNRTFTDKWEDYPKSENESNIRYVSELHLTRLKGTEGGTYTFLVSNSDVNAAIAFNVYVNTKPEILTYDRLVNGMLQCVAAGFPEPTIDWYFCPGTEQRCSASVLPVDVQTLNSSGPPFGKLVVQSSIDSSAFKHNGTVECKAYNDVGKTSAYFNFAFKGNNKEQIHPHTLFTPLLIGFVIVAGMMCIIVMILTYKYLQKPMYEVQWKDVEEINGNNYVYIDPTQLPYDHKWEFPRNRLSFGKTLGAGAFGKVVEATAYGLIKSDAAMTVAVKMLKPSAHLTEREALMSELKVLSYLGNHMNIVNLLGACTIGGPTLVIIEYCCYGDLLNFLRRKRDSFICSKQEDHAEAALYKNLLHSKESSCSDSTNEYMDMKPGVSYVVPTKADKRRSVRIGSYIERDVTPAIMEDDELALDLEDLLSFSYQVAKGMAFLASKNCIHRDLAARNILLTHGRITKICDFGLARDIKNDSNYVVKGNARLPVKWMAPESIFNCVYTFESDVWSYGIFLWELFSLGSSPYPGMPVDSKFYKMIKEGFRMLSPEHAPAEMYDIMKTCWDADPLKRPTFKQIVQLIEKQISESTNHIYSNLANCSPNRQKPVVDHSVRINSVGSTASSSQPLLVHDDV
Sequence of Casein kinase I isoform gamma-2 (Homo sapiens) (P78368 whole entry, looked up, canonical isoform): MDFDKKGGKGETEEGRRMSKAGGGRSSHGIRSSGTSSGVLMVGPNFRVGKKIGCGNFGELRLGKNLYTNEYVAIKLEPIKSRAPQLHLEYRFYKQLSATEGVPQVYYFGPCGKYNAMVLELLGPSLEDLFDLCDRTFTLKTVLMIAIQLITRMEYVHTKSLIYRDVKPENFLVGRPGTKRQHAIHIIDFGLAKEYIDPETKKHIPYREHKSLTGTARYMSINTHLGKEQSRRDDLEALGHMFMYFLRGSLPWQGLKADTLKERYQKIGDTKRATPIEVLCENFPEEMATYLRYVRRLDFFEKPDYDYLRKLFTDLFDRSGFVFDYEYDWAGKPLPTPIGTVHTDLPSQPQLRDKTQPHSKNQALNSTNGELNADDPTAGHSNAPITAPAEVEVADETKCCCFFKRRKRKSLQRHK

For `CO[C@@H]1[C@H](N(C)C(=O)CCC(=O)NCCC(=O)NCCC(=O)NCCC(N)=O)C[C@H]2O[C@]1(C)n1c3ccccc3c3c4c(c5c6ccccc6n2c5c31)C(=O)NC4`, in test [1], the Activity was 4.8%.

In the case of `CO[C@@H]1[C@H](N(C)C(=O)CCC(=O)NCCC(=O)NCCC(=O)NCCC(=O)NCCC(=O)NCCC(=O)NCCC(=O)NCCC(=O)N[C@H]2CSSC[C@@H](C(=O)NCC(N)=O)NC(=O)CNC(=O)[C@H](Cc3ccccc3)NC(=O)[C@H](C(C)C)NC(=O)[C@H](CCCNC(=N)N)NC(=O)[C@H](Cc3ccccc3)NC(=O)[C@H](C(C)C)NC2=O)C[C@H]2O[C@]1(C)n1c3ccccc3c3c4c(c5c6ccccc6n2c5c31)C(=O)NC4` ({Staurosporine-Suc-βAla-βAla-βAla-βAla-βAla-βAla-βAla}-CVFRVFGCG-NH2; disulfide 1-8), the Activity in test [2] is 100%; in test [3], 16%; in test [4], 100%.

Consider `CO[C@@H]1[C@H](N(C)C(=O)CCC(=O)NCCC(=O)NCCC(=O)NCCC(=O)NCCC(=O)NCCC(=O)NCCC(=O)NCCC(=O)N[C@H]2CNC(=O)C[C@@H](C(N)=O)NC(=O)CNC(=O)[C@H](Cc3ccccc3)NC(=O)[C@H](C(C)C)NC(=O)[C@H](CCCNC(=N)N)NC(=O)[C@H](Cc3ccccc3)NC(=O)[C@H](C(C)C)NC2=O)C[C@H]2O[C@]1(C)n1c3ccccc3c3c4c(c5c6ccccc6n2c5c31)C(=O)NC4` ({Staurosporine-Suc-βAla-βAla-βAla-βAla-βAla-βAla-βAla}-[Dap]VFRVFGD-NH2; lactam 1-8), for which the Activity came out at 91% in test [5] and 0% in test [6].
